UPR CHOP act: apoptotic UPR (CHOP) activation. CHO-CHOP luciferase reporter, luminescence; percent of tunicamycin response over DMSO baseline. activation, % at 10 µM. hit rate 0.34% among 330,000. AID 449763;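 active means at 10 µM dose, activation of 40% or more, normalized to positive control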;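 further: 100% = tunicamycin at 10 µg/mL and 0% = DMSO alone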
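Assay system: CHO cells with stable CHOP pathway luciferase reporter; Buffer or medium: F12 plus 10% serum; Times: 16-18 h cell attachment, then 6 h compound exposure, 37 °C; Signal: luciferase luminescence; Read-out basis: percent activation relative to tunicamycin control; Control set: tunicamycin high control, DMSO low control.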
UPR XBP1 act: adaptive UPR (XBP1) activation. AID 463104. hit rate 0.33% among 330,000. activation, % at 20 µM. CHO-XBP1 luciferase reporter, IRE1-XBP1 UPR activation, luminescence; percent of tunicamycin response, DMSO as zero;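 active means versus positive control, 20 µM dose yields 30% or more activation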;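 further: 100% = tunicamycin at 10 µg/mL and 0% = DMSO only wells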
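Material – CHO cell line with stable XBP1 luciferase reporter · Buffer or medium – F12 plus 10% FBS · Compound – single point, 20 µM final compound, 1% DMSO · Schedule – 16-18 h cell attachment at 37 °C, then 6 h compound exposure · Signal – Steady-Glo luminescence read · Benchmarks – high control tunicamycin 10 µg/mL final, low control DMSO vehicle only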
NS3 helicase inh: blocks Hepatitis C virus NS3 helicase unwinding; AID 1800; inhibition, % at 10.9 µM; NS3 helicase DNA unwinding, Cy5 molecular beacon fluorescence; hit rate 0.56% among 290,000;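 active means inhibition above the mean of all tested compounds plus 3 SD, set per campaign, cut at about 35% in these data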;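 further: 0% = DMSO wells and 100% = thioflavine S control wells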
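Compound dosing – single dose, 10.9 µM nominal final, DMSO 0.8% final · System – NS3 helicase fragment of HCV · Buffer or medium – MOPS pH 6.5, MgCl2, DTT, Tween20, BSA · Signal – Cy5 beacon fluorescence read at start and 1 h · Also added – annealed dual-labelled DNA beacon duplex, ATP-started · Schedule – 1 h at 25 °C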
CHOP inhibitor: CHOP inhibition in unfolded protein response | CHO-K1 CHOP-promoter luciferase, tunicamycin-induced, 15-18 h | inhibition, % at 10 µM | hit rate 3.8% among 220,000 | AID 2732;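 active means compounds that reduced the stress-induced luciferase reporter signal by more than about 70% of percent inhibition, limit read from the data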;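 further: 0% = tunicamycin plus vehicle and 100% = wells without tunicamycin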
PfM18AAP inh: blocks P. falciparum M18 aspartyl aminopeptidase | recombinant PfM18AAP, H-Glu-NHMec fluorogenic cleavage | inhibition, % at 7.35 µM | hit rate 1.2% among 290,000 | AID 1822;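 active means inhibition above the campaign mean inhibition over all tested compounds plus 3 SD, cut at about 28% in these data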;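 further: 0% = plate median of test compound wells and 100% = 2 mM ZnCl2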
p97 inhibitor: inhibitors of human p97 ATPase. P55072. recombinant p97 ATPase, Kinase-Glo ATP luminescence, 3 h. hit rate 0.42% among 220,000. inhibition, % at 8 µM; in the data active means inhibition above about 15%;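 further: 0% = DMSO vehicle and 100% = wells lacking enzyme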
Target sequence (P55072 whole entry, looked up): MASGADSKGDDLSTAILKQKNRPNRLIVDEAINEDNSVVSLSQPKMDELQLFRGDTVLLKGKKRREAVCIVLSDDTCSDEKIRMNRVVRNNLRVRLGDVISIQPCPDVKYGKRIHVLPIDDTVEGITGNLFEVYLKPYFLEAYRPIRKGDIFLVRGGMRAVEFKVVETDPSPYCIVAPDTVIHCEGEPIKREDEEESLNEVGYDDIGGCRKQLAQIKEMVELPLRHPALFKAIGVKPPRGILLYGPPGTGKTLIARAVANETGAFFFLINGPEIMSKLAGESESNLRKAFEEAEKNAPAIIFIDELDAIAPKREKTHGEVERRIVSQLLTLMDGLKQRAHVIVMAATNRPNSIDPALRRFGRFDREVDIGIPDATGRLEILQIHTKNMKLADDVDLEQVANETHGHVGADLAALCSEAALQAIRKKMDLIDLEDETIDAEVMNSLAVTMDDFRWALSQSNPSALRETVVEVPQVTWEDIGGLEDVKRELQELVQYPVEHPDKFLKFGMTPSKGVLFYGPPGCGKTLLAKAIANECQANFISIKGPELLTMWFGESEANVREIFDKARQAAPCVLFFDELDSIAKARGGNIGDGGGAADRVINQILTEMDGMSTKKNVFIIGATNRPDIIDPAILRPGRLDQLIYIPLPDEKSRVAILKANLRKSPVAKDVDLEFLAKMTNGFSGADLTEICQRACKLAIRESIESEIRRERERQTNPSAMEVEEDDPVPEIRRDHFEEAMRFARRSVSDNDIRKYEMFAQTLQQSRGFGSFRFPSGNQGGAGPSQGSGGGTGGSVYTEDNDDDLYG
UPR XBP1 confirm: adaptive UPR (XBP1) activation, confirmed; shares compounds with UPR XBP1 act; CHO-XBP1 IRE1-XBP1 luciferase reporter, luminescence; activation, % at 20 µM; hit rate 63% among 1,000; AID 485299;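 active means reporter signal at least 30% of the positive control's activation in two or more of four replicate wells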;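 further: plate controls were DMSO negative control for no effect and tunicamycin 10 µg/mL positive control for full effect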
An asterisk follows results filed as active; x = no result given. Only some compounds are listed: those with a hit (about 4.5% of all), similar ones and a draw of the others.

SMILES	UPR CHOP act	UPR XBP1 act	NS3 helicase inh	CHOP inhibitor	PfM18AAP inh	p97 inhibitor	UPR XBP1 confirm
CSc1ncc(-c2ccc(Cl)cc2)[nH]1	2	2	6	-15	-2	-3	x
O=C(CCn1c2c(c3ccccc31)CCCC2)NNC(=O)c1ccccc1Cl	-1	36*	30	22	16	1	0
CCn1c(CC(=O)Nc2ccccc2F)nnc1SCC(=O)NC1CCCC1	0	-6	8	x	-1	x	x
Cc1cc2nc(CCN3CCOCC3)n(S(=O)(=O)c3ccc(C(C)(C)C)cc3)c2cc1C	15	32*	-13	36	-4	-9	0
CCc1cc(=O)oc2c(C)c(OCC(=O)NCC3CCC(C(=O)O)CC3)ccc12 (centres undefined)	0	-2	-4	x	1	x	x
CCn1c(/C=C/c2c(C)[nH]c3ccccc23)nc2ccccc2c1=O	32	216*	2	94*	-3	3	81*
C/C(=N\NC(N)=S)C1=CCC2C3CC[C@H]4CC(O)CC[C@]4(C)C3CC[C@]12C (some centres undefined)	21	41*	20	x	24	x	10
CCC1CCc2c(sc3nc(SCC(=O)NCc4ccco4)n(-c4ccccc4)c(=O)c23)C1 (centres undefined)	3	43*	1	29	-3	0	70*
O=C(N/N=C/c1ccc(OCc2ccc(F)cc2)cc1)c1ccccc1	3	0	-1	-15	-5	7	x
Cc1c(Cl)cccc1-c1ccc(/C=N/n2cnnc2)o1	1	-2	9	-3	23	1	x
COc1ccc(CCC(=O)OCC(=O)c2cccc(OC)c2)cc1	6	2	-7	16	2	-1	x
Cc1nc(NC(=O)CSc2ccc(-c3nc4ccccc4[nH]3)cn2)sc1C	11	54*	-1	42	12	1	85*
CC(C)c1ccc(/C=C/C(=O)Nc2nc3ccc([N+](=O)[O-])cc3s2)cc1	17	50*	1	53	2	6	32*
CN(Cc1nc2ccccc2c(=O)[nH]1)C(=O)COc1ccccc1Cc1ccccc1	0	0	x	x	x	x	x
COc1ccc(S(=O)(=O)N2CCCCCC2)cc1NC(=O)CCCOc1ccccc1	0	-3	x	x	x	x	x
C=CCn1c(SCc2nc3ccccc3c(=O)[nH]2)nc2sc3c(c2c1=O)CCCC3	0	132*	-2	-12	-1	-9	-1
CCOC(=O)c1ccc(-c2ccc3c(=O)c4ccccc4n(C)c3c2)cc1F	1	100*	-24	x	15	x	2
CCOC(=O)c1nnc(-c2ccc(C)cc2)nc1Sc1cccc(Cl)c1	36	48*	1	59	-3	1	46*
Cc1ccccc1OCC(O)CNC1CCC(NCC(O)COc2ccccc2C)CC1 (centres undefined)	56*	43*	-85	x	-4	x	11
CCOc1ccccc1CNC(=O)C1CCN(c2nnc(C)c3c(C)n(-c4ccc(C)cc4)nc23)CC1	35	64*	-80	x	1	x	85*
CCc1c(C(=O)OCc2ccccc2)[nH]c(C)c1C	8	2	-3	-22	-9	3	x
O=C(Nc1nc2ccc(Cl)cc2s1)c1ccc(N2CCCCC2)c([N+](=O)[O-])c1	30	33*	1	-9	-2	0	83*
N#Cc1c(N2C(=O)Nc3ccccc3N2O)sc2c1CCCC2	0	0	9	-12	-3	-7	x
Cc1ccc2c(c1)C(=O)C(=O)N2Cc1ccc(Cl)cc1	5	37*	x	x	x	x	30*
COc1cc(/C=N/NC(N)=O)c(Br)cc1OCC(=O)Nc1ccccc1C	4	109*	2	51	-2	-4	72*
SMILES	UPR CHOP act	UPR XBP1 act	NS3 helicase inh	CHOP inhibitor	PfM18AAP inh	p97 inhibitor	UPR XBP1 confirm
Cc1ccc2nc(Nc3nc(C)cc(-c4ccccc4)n3)[nH]c(=O)c2c1	7	31*	-8	48	0	10	62*
CCOC(=O)C1CCCN(S(=O)(=O)c2ccc(Br)s2)C1 (centres undefined)	-1	3	4	31	1	0	x
CCCN(CC(=O)Nc1ccccc1C)C(=O)c1sc2ccccc2c1Cl	-1	1	x	x	x	x	x
Cc1cc(NC(=O)c2cc(-c3ccncc3)nc3ccccc23)ccc1Br	2	66*	x	x	x	x	44*
COc1ccc(NC(=O)COC(=O)CCCOc2ccc(Cl)cc2Cl)cc1	1	75*	-4	33	-7	-7	-1
Cc1c(CCC(=O)NC2CC2)c(=O)oc2c(C)c(O)ccc12	3	5	2	x	9	x	x
COc1cccc(NC(=O)C2COc3ccccc3O2)c1 (centres undefined)	2	-2	4	x	4	x	x
CCCNC(=O)c1c(N)n(-c2ccc3c(c2)OCO3)c2nc3ccccc3nc12	20	44*	9	80*	5	7	29*
COC(=O)c1[nH]c2cc(OC)c(OC)cc2c1/C=N/Nc1ccccc1	9	36*	-15	x	1	x	12
Cc1ccc(OCc2nnc(SCC(=O)Nc3nccs3)n2-c2ccccc2)cc1C	9	35*	6	75*	-7	-4	15
CCOc1ccc(-n2c(SCC(=O)Nc3nccs3)nc3c(c2=O)SCC3)cc1	12	75*	-3	7	-2	3	9
CCOC(=O)COc1ccc2c(C#N)c3ccccn3c2c1	x	x	-10	6	-2	7	x
CCn1cc(C(=O)OCC(=O)Nc2cccc(S(=O)(=O)N3CCOCC3)c2)c(=O)c2ccc(C)nc21	5	44*	5	54	5	0	7
COc1ccc(-c2cc(-c3ccc(OC)cc3)nc(-c3ccc4c(c3)NC(=O)CO4)c2)cc1	1	38*	1	12	-1	-4	15
Cc1nc2cccc(C)n2c(=O)c1Cl	-2	38*	0	12	-5	-2	4
CCOc1ccc(S(=O)(=O)N/N=C(\C)Cc2ccc(OC)cc2)cc1	0	1	5	3	2	4	x
Cc1csc(SCCn2c(Br)nc3c2c(=O)[nH]c(=O)n3C)n1	1	-2	0	-8	13	2	x
COc1ccccc1-c1cn(-c2ccccc2)c(=S)[nH]1	4	-5	-37	x	13	x	x

Assay outcomes deposited in PubChem BioAssay by several laboratories.
